# Experimental data published in ChEMBL document CHEMBL1914291, “Ptilomycalin A inhibits laccase and melanization in Cryptococcus neoformans” (Bioorg Med Chem, 2011).
# Active and inactive are the calls of the source. No cut-off for these calls is given here.
# What was measured:
# [1] = target: T1, Laccase (Trametes versicolor, UniProt O94222); assay: Inhibition of Trametes versicolor laccase assessed as production of dopachrome using 100 uM epinephrine as substrate preincubated for 30 mins before substrate addition
# T1 sequence (O94222 whole entry): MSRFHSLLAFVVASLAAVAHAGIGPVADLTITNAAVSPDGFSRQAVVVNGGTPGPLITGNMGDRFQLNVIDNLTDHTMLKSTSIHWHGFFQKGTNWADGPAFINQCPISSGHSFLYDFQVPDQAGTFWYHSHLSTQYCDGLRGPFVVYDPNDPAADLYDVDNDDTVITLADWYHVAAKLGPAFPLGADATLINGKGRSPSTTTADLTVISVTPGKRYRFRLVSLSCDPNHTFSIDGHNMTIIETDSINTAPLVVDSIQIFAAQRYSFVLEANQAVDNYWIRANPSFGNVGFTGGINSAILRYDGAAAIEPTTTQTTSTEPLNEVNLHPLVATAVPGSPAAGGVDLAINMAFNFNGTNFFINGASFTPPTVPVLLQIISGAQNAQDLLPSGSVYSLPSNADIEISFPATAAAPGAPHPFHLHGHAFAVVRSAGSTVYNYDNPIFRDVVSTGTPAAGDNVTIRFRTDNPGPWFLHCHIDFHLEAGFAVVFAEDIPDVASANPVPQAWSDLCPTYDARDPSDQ
# Procedure, shortened: (§1)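 Cell-free assay with purified Trametes versicolor laccase. Inhibitor (0–1 mM range) is preincubated with the enzyme for 30 min before substrate is added. Substrates are epinephrine 100 μM, dopamine 200 μM or L-dopa 300 μM. Dopachrome formation is monitored colorimetrically at 480 nm. IC50 is taken from dose-response curves, mean of two experiments with SE; NaN3 is the positive control.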
# [2] = target: T1, Laccase; assay: Inhibition of Trametes versicolor laccase assessed as production of dopachrome using 200 uM dopamine as substrate preincubated for 30 mins before substrate addition; procedure, shortened: as §1
# [3] = Inhibition of laccase in Cryptococcus neoformans var. grubii assessed as production of dopachrome using 100 uM epinephrine as substrate preincubated for 30 mins before substrate addition
# Procedure, shortened: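 Whole-cell laccase assay. C. neoformans var. grubii is grown in asparagine salts without glucose to raise laccase, then permeabilized with toluene-ethanol (1:4). Inhibitor (0–1 mM range) is preincubated for 30 min before adding 100 μM epinephrine. Dopachrome is read at 480 nm. IC50 is the mean of two experiments with SE; NaN3 is the positive control.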
# [4] = target: T1, Laccase; assay: Inhibition of Trametes versicolor laccase assessed as production of dopachrome using 300 uM L-dopa as substrate preincubated for 30 mins before substrate addition; procedure, shortened: as §1
# [5] = system: Cryptococcus neoformans; assay: Antimelanogenic activity in non-melanized Cryptococcus neoformans var. grubii assessed as inhibition of pigmentation at 0.5 ug/mL after 10 days by microtiter plate assay in presence of 1 mM catecholamine; type: functional
# Procedure, shortened: (§2)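 Overnight non-melanized culture diluted in fresh defined minimal medium to OD about 0.010–0.020. Cells were exposed to compound from DMSO stock in microtiter wells containing 1 mM catecholamine (epinephrine, dopamine or L-dopa) and grown 10 days at 30 °C. Melanization/pigmentation was scored visually against cell-only and DMSO controls.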
# [6] = system: Cryptococcus neoformans; assay: Antifungal activity in Cryptococcus neoformans var. grubii assessed as clear halo diameter at 20 ug after 6 to 8 days by halo assay in presence of dopamine; type: functional; conditions: read-out: DIZ
# Procedure, shortened: (§3)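 Paper-disk diffusion halo assay on lawns of C. neoformans (MAT α; var. grubii H99 serotype A, var. gattii serotype B) in defined minimal medium agar with 1 mM catecholamine (L-dopa, dopamine or epinephrine). Compounds were dissolved in DMSO and applied to 6.5 mm disks, which were dried 3 h at RT. Plates were incubated at 30 °C for 6–8 days and the clear halo diameter was measured in mm.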
# [7] = system: Cryptococcus gattii; assay: Antifungal activity in Cryptococcus neoformans var. gattii assessed as clear halo diameter at 20 ug after 6 to 8 days by halo assay in presence of L-dopa; type: functional, Cryptococcus bacillisporus; conditions: read-out: DIZ; procedure, shortened: as §3
# [8] = system: Cryptococcus gattii; assay: Antifungal activity in Cryptococcus neoformans var. gattii assessed as clear halo diameter at 2 ug after 6 days by halo assay in presence of 1 mM L-dopa; type: functional, Cryptococcus bacillisporus; procedure, shortened: as §3
# [9] = system: Cryptococcus gattii; assay: Antifungal activity in Cryptococcus neoformans var. gattii assessed as clear halo diameter at 20 ug after 6 to 8 days by halo assay in presence of epinephrine; type: functional, Cryptococcus bacillisporus; conditions: read-out: DIZ; procedure, shortened: as §3
# [10] = system: Cryptococcus gattii; assay: Antifungal activity in Cryptococcus neoformans var. gattii assessed as clear halo diameter at 20 ug after 6 to 8 days by halo assay in presence of dopamine; type: functional, Cryptococcus bacillisporus; conditions: read-out: DIZ; procedure, shortened: as §3
# [11] = system: Cryptococcus neoformans; assay: Antifungal activity in Cryptococcus neoformans var. grubii assessed as clear halo diameter at 20 ug after 6 to 8 days by halo assay in presence of L-dopa; type: functional; conditions: read-out: DIZ; procedure, shortened: as §3
# [12] = system: Cryptococcus neoformans; assay: Antifungal activity in Cryptococcus neoformans var. grubii assessed as clear halo diameter at 20 ug after 6 to 8 days by halo assay in presence of epinephrine; type: functional; conditions: read-out: DIZ; procedure, shortened: as §3
# [13] = system: Cryptococcus neoformans; assay: Antimelanogenic activity in non-melanized Cryptococcus neoformans var. grubii assessed as inhibition of pigmentation at 0.0625 ug/mL after 10 days by microtiter plate assay in presence of 1 mM catecholamine; type: functional; procedure, shortened: as §2
# [14] = system: Cryptococcus neoformans; assay: Antifungal activity in Cryptococcus neoformans var. grubii assessed as clear halo diameter at 2 ug after 6 days by halo assay in presence of 1 mM L-dopa; type: functional; procedure, shortened: as §3
# [15] = system: Cryptococcus neoformans; assay: Antimelanogenic activity in non-melanized Cryptococcus neoformans var. grubii assessed as inhibition of pigmentation at 200 ug/mL after 10 days by microtiter plate assay in presence of 1 mM catecholamine; type: functional
# Procedure, shortened: (§4)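 Broth assay in microtiter plates. An overnight culture of non-melanized C. neoformans var. grubii is diluted in fresh defined minimal medium to OD about 0.010–0.020. It is exposed to single sublethal concentrations (from DMSO; cells/DMSO control) in medium with 1 mM catecholamine (epinephrine, dopamine or L-dopa) at 30 °C. Pigmentation is scored visually at 10 days, with an additional check at 21 days.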
# [16] = system: Cryptococcus neoformans; assay: Antimelanogenic activity in Cryptococcus neoformans var. grubii assessed as halo diameter surrounded by non-melanized cells at 20 ug after 6 to 8 days by halo assay in presence of dopamine; type: functional; conditions: read-out: DIZ
# Procedure, shortened: (§5)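 Paper-disk diffusion halo assay on a lawn of C. neoformans (MAT α; var. grubii H99 serotype A, var. gattii serotype B). Medium is defined minimal medium agar with 1 mM catecholamine (L-dopa, dopamine or epinephrine). Compound is delivered from DMSO stock onto 6.5 mm disks, which are dried 3 h at RT. Incubation is 30 °C for 6–8 days. The read-out is halo diameter (mm), with the halo checked for non-melanized cells.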
# [17] = system: Human immunodeficiency virus; assay: Inhibition of DNA polymerase activity of HIV reverse transcriptase at 10 uM
# [18] = system: Cryptococcus gattii; assay: Antimelanogenic activity in Cryptococcus neoformans var. gattii assessed as halo diameter surrounded by non-melanized cells at 10 ug after 6 days by halo assay in presence of 1 mM L-dopa; type: functional, Cryptococcus bacillisporus; procedure, shortened: as §5
# [19] = system: Cryptococcus gattii; assay: Antimelanogenic activity in Cryptococcus neoformans var. gattii assessed as halo diameter surrounded by non-melanized cells at 20 ug after 6 to 8 days by halo assay in presence of dopamine; type: functional, Cryptococcus bacillisporus; conditions: read-out: DIZ; procedure, shortened: as §5
# [20] = system: Cryptococcus neoformans; assay: Antimelanogenic activity in non-melanized Cryptococcus neoformans var. grubii assessed as onset day of melanization at 2 uM by drop test assay in presence of 1 mM L-dopa (reference value: 6 days); type: functional
# Procedure, shortened: (§6)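 Drop test. C. neoformans culture at 10^7 cells/mL is dosed with compound at 0, 0.06, 0.2, 0.6 and 2 μM. It is dropped onto defined minimal medium plates with 1 mM L-dopa and incubated at 30 °C until melanization occurs. The read-out is the onset day of melanization.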
# [21] = system: Cryptococcus gattii; assay: Antimelanogenic activity in Cryptococcus neoformans var. gattii assessed as halo diameter surrounded by non-melanized cells at 20 ug after 6 to 8 days by halo assay in presence of L-dopa; type: functional, Cryptococcus bacillisporus; conditions: read-out: DIZ; procedure, shortened: as §5
# [22] = system: Cryptococcus neoformans; assay: Antimelanogenic activity in non-melanized Cryptococcus neoformans var. grubii assessed as inhibition of pigmentation at 0.8 ug/mL after 21 days by microtiter plate assay in presence of 1 mM catecholamine; type: functional; procedure, shortened: as §4
# [23] = system: Cryptococcus neoformans; assay: Antimelanogenic activity in Cryptococcus neoformans var. grubii assessed as halo diameter surrounded by non-melanized cells at 20 ug after 6 to 8 days by halo assay in presence of epinephrine; type: functional; conditions: read-out: DIZ; procedure, shortened: as §5
# [24] = system: Cryptococcus neoformans; assay: Antimelanogenic activity in non-melanized Cryptococcus neoformans var. grubii assessed as onset day of melanization at 0.6 uM by drop test assay in presence of 1 mM L-dopa (reference value: 6 days); type: functional; procedure, shortened: as §6
# [25] = system: Cryptococcus neoformans; assay: Antimelanogenic activity in non-melanized Cryptococcus neoformans var. grubii assessed as inhibition of pigmentation at 0.8 ug/mL after 10 days by microtiter plate assay in presence of 1 mM catecholamine; type: functional; procedure, shortened: as §4
# [26] = system: Cryptococcus neoformans; assay: Antimelanogenic activity in Cryptococcus neoformans var. grubii assessed as halo diameter surrounded by non-melanized cells at 10 ug after 6 days by halo assay in presence of 1 mM L-dopa; type: functional; procedure, shortened: as §5
# [27] = system: Cryptococcus neoformans; assay: Antimelanogenic activity in non-melanized Cryptococcus neoformans var. grubii assessed as delay of melanization by drop test assay in presence of 1 mM L-dopa; type: functional; procedure, shortened: as §6
# [28] = system: Cryptococcus neoformans; assay: Antimelanogenic activity in non-melanized Cryptococcus neoformans var. grubii assessed as onset day of melanization at 0.06 uM by drop test assay in presence of 1 mM L-dopa (reference value: 6 days); type: functional; procedure, shortened: as §6
# [29] = system: Cryptococcus gattii; assay: Antimelanogenic activity in Cryptococcus neoformans var. gattii assessed as halo diameter surrounded by non-melanized cells at 20 ug after 6 to 8 days by halo assay in presence of epinephrine; type: functional, Cryptococcus bacillisporus; conditions: read-out: DIZ; procedure, shortened: as §5
# [30] = system: Cryptococcus neoformans; assay: Antimelanogenic activity in Cryptococcus neoformans var. grubii assessed as halo diameter surrounded by non-melanized cells at 20 ug after 6 to 8 days by halo assay in presence of L-dopa; type: functional; conditions: read-out: DIZ; procedure, shortened: as §5
compound,measurement,setting,value
[N-]=[N+]=[N-] [SODIUM AZIDE],IC50,[1],263 µM
same,IC50,[2],257 µM
same,IC50,[3],329 µM
same,IC50,[4],279 µM
Clc1ccc(COC(Cn2ccnc2)c2ccc(Cl)cc2Cl)c(Cl)c1 (centres undefined),Activity,[5],inactive
C[C@@H]1[C@H](O)[C@@H](C)/C=C/C=C/C=C/C=C/C=C/C=C/C=C/[C@H](O[C@@H]2O[C@H](C)[C@@H](O)[C@H](N)[C@@H]2O)C[C@@H]2O[C@](O)(C[C@@H](O)C[C@@H](O)[C@H](O)CC[C@@H](O)C[C@@H](O)CC(=O)O[C@H]1C)C[C@H](O)[C@H]2C(=O)O [AMPHOTERICIN B],zone of inhibition at 20 µg/disc,[6],18 mm
same,zone of inhibition at 20 µg/disc,[7],17 mm
same,diameter of the inhibition zone (DIZ),[8],10 mm
same,zone of inhibition at 20 µg/disc,[9],18 mm
same,zone of inhibition at 20 µg/disc,[10],22 mm
same,zone of inhibition at 20 µg/disc,[11],21 mm
same,zone of inhibition at 20 µg/disc,[12],18 mm
same,Activity,[13],inactive
same,diameter of the inhibition zone (DIZ),[14],15.5 mm
O=C(O)CNCP(=O)(O)O,Activity,[15],inactive
CC[C@H]1CCCC[C@@]2(C[C@@H]3CC[C@@H]4[C@H](C(=O)OCCCCCCCCCCCCCCCC(=O)N(CCCN)CCCCN)[C@]5(CCC[C@@H](C)O5)NC(=[N+]34)N2)O1.[Cl-] [PTILOMYCALIN A],IC50,[1],4.7 µM
same,zone of inhibition at 20 µg/disc,[16],15 mm
same,IC50,[2],4.9 µM
same,inhibition,[17],60%
same,diameter of the inhibition zone (DIZ),[18],9.5 mm
same,zone of inhibition at 20 µg/disc,[19],18 mm
same,Time,[20],25 days
same,IC50,[3],7.3 µM
same,zone of inhibition at 20 µg/disc,[21],17 mm
same,Activity,[22],Active
same,zone of inhibition at 20 µg/disc,[23],12 mm
same,Time,[24],20 days
same,IC50,[4],5.8 µM
same,Activity,[25],Active
same,diameter of the inhibition zone (DIZ),[26],13.5 mm
same,Activity,[27],Dose-dependent effect
same,Time,[28],9 days
same,zone of inhibition at 20 µg/disc,[29],12 mm
same,zone of inhibition at 20 µg/disc,[30],17 mm
